The list is not random: actives were taken first. Their share in the collection is about 29%.
tolC growth inh: E. coli tolC mutant growth inhibition. growth inhibition, % at 10 µM (by protocol). 65,000 tested, 2.2% active. E. coli BW25113 tolC mutant growth, OD615. AID 573;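 active = growth inhibition at or above a cutoff equal to the mean over every tested compound plus 3 SD, cut at about 60% in these data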;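 note: growth measured after 20 h incubation at 37 °C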
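test system = E. coli BW25113 ΔtolC::kan bacteria | medium = LB with kanamycin 50 µg/mL | signal = OD at 615 nm | schedule = 37 °C, 20 h exposure | evaluation = % inhibition of E. coli growth | compound dosing = one dose of 10 µM final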
CYP2C9 inhib: human CYP2C9 inhibition; P11712; CYP2C9 Supersomes, luciferin-H conversion, luminescence; inhibition, % at 5 µM; 96,000 tested, 20% active; AID 777;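 active = blocking of liver enzyme CYP2C9 beyond about 50% at 5 µM, limit read from the data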
CYP2C19 activ: activators of human cytochrome P450 2C19; 96,000 tested, under 10 active; activation factor at 5 µM; P33261; recombinant CYP2C19, luciferin-H EGE luminescence; stronger effect = higher value; 0 = fully inhibited enzyme, 1 = untreated enzyme;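 active = activation factor of at least 2 at 5 µM in the primary screen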;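 note: 0 = wells with 2.5 mM tranylcypromine and 1 = vehicle-only wells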
Target sequence (P33261 whole entry, looked up): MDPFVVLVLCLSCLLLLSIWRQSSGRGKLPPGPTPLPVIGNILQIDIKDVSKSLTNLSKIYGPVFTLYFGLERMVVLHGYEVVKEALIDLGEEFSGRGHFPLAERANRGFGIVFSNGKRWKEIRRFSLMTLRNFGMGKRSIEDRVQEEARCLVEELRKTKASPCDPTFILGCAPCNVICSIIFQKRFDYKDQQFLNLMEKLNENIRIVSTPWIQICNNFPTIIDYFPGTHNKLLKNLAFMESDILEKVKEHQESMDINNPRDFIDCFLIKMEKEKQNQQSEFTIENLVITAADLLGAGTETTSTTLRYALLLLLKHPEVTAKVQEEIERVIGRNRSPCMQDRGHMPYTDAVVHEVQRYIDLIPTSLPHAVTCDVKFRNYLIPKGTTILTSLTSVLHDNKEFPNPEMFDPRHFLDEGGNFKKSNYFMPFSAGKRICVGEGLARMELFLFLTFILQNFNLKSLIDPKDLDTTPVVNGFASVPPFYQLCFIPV
CYP2C19 inh: inhibitors of human CYP2C19 | P33261 | CYP2C19 Supersomes, luciferin-H EGE luminescence, 30 min | inhibition, % at 5 µM | 96,000 tested, 21% active | AID 778;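 active = CYP2C19 inhibition above a set limit at 5 µM in the primary screen, cut at about 50% in these data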;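 note: plate controls were negative control wells for no effect and 2.5 mM tranylcypromine positive control for full effect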
E coli WT exp: E. coli BW25113 growth inhibition, expanded screen; OD600 absorbance; growth inhibition, % at 100 µM; 98,000 tested, 0.15% active; AID 710;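 active = growth inhibition above about 50% at one test dose, limit read from the data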;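 note: growth measured after 20 h incubation at 37 °C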
CYP2C9 activ: increases human cytochrome P450 2C9 activity. P11712. recombinant CYP2C9, luciferin-H conversion, luminescence; stronger effect = higher value; factor 1 = untreated enzyme, 0 = blocked. 96,000 tested, 1.4% active. activation factor at 5 µM. AID 1024;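 active = activation factor of 2 or more for CYP2C9 at a 5 µM dose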;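 note: 0 = sulfaphenazole-blocked wells and 1 = vehicle-only wells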
An asterisk follows results filed as active; . = no result shown.

SMILES	tolC growth inh	CYP2C9 inhib	CYP2C19 activ	CYP2C19 inh	E coli WT exp	CYP2C9 activ
CC(=O)Nc1cccc(NC(=O)CSc2nnc(Cc3cccn3C)n2-c2ccc(C)cc2)c1	18.4	37.7	1	2.6	-5.0	0.6
Cn1nc(-c2ccccc2)c(C(O)c2ccc(Cl)cc2)c1Cl (stereo unspecified)	.	88.5*	0	95.2*	-3.0	0.1
CCn1nc(C)c(NC(=O)c2cc(Br)ccc2Cl)c1C	3.4	-19.5	1.1	-5.1	-6.0	1.2
CCOc1ccc2nc(NC(=O)C3CCN(S(=O)(=O)c4cnc[nH]4)CC3)sc2c1	0.2	84.0*	0.2	83.5*	-8.0	0.2
CC(C)CC(=O)NC(=S)Nc1ccccc1C(=O)Nc1ccccc1	.	27.3	0.7	33.0	4.0	0.7
Nc1ccc(S(=O)(=O)N2CCCc3ccccc32)cc1	20.1	-273.1	0.3	73.7*	7.0	3.7*
c1csc(CNc2nc3ccccc3n2CCN2CCOCC2)c1	1.4	50.7*	0.6	42.7	6.0	0.5
Cc1n[nH]c(C)c1S(=O)(=O)N1CCCCCC1	-13.7	11.4	0.6	38.2	-2.0	0.9
CCOC(=O)N1CCN(C(=O)C(CC(C)C)NS(=O)(=O)c2ccc3c(c2)oc(=O)n3C)CC1 (stereo unspecified)	.	10.5	0.8	18.9	-2.0	0.9
CC(=O)c1c(C)[nH]c(C(=O)NCc2cccs2)c1C	-16.1	13.1	0.9	8.4	-1.0	0.9
O=S(=O)(c1ccc(Oc2ccc(-c3nnco3)cc2)nc1)N1CCC(Cc2ccccc2)CC1	-19.5	58.2*	0.9	14.6	-8.0	0.4
COc1ccc(OC)c(-c2cc(C(=O)NCCCn3ccnc3)no2)c1	12.2	21.8	0.2	75.1*	0.0	0.8
CCCCCn1c(=NC(C)=O)c(C#N)cc2c(=O)n3cccc(C)c3nc21	20.9	.	.	.	.	.
O=C(Nc1nc(-c2ccccc2)ns1)c1cccs1	64.2*	17.8	1	1.9	-4.0	0.8
COc1ccccc1-c1nnc(SCC(=O)N2CCC(C)CC2)o1	3.1	-291.1	0.2	75.5*	6.0	3.9*
COc1ccc(NC(=O)CN(C)S(=O)(=O)c2ccccc2)c([N+](=O)[O-])c1	.	25.9	0.8	16.0	0.0	0.7
CCOC(=O)c1c(C)[nH]c(C(=O)COC(=O)c2ccc(N3CCCC3=O)cc2)c1C	-10.6	89.9*	1	0.3	-1.0	0.1
COc1ccc(CNC(=O)C2CCCN(S(=O)(=O)c3cnc[nH]3)C2)cc1 (stereo unspecified)	-18.1	46.3	0.2	77.6*	-2.0	0.5
CN(C)c1ccc(N=c2sc3ccccc3n2C)cc1	.	76.8*	0	97.5*	4.0	0.2
CC(c1ccccc1)C1C(C#N)=C(N)OC2=C1C(=O)CC(C)(C)C2 (stereo unspecified)	6.7	84.2*	0.1	90.1*	9.0	0.2
COc1cc(CNCc2cccs2)ccc1OCc1cccs1	.	15.5	0.5	50.0*	9.0	0.8
O=C(Cc1ccccc1)NCCSCc1ccco1	5.6	-2.3	0.7	31.4	9.0	1
CCCOc1ccc(N2C(=O)C3ON(c4ccccc4)C(CCC)C3C2=O)cc1 (stereo unspecified)	.	52.5*	0.7	31.5	-2.0	0.5
O=C(CCCCCN1C(=O)c2ccccc2C1=O)Nc1ccc(S(=O)(=O)N2CCCCC2)cc1	51.3	83.4*	0.7	25.7	-22.0	0.2
Cc1ccc(C)c(NC(=O)CN2C(=O)CNC2=O)c1	.	8.4	1.2	-24.4	2.0	0.9
Cc1cc(C)n(C(=O)CNC(=O)COc2ccccc2)n1	-5.9	-99.9	0.9	12.7	7.0	2*
CCc1nc(SCC(=O)NCCc2ccccc2)c2oc3ccccc3c2n1	.	67.8*	0.4	57.3*	-9.0	0.3
CCN(CC)CCCNC(=O)Cn1cc2c(n1)CCC(C)C2 (stereo unspecified)	-19.9	-4.4	1.1	-8.7	1.0	1
CC(Sc1nnc(-c2cccs2)n1Cc1ccccc1)C(=O)NCc1ccc2c(c1)OCO2 (stereo unspecified)	.	85.0*	0.5	47.5	-11.0	0.2
Cc1ccc(C(c2nnnn2CCC(C)C)N2CCN(C)CC2)cc1 (stereo unspecified)	-0.8	11.9	0.9	12.9	2.0	0.9

Screening results: PubChem BioAssay, several laboratories
